A short description of series [1]: folding enthalpy; higher = less favourable; fluorescence melt of hairpins on a sequencing array, two-state fit. To be noted: sodium 0.088 M. In outline:
(§1)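 Library hairpins on a sequenced MiSeq flow cell carried annealed Cy3 and quencher oligos, and their Cy3 fluorescence was imaged in 50 mM Na-HEPES pH 8.0 with 25 mM NaCl, in 2.5 °C steps up to 60 °C. Signals were normalised to Cy3 before quenching and to control constructs. Melting temperature and folding enthalpy were obtained from bootstrapped two-state fits, combined by inverse-variance weighting across four replicates, and the fitted temperatures were then raised by 9.35 °C to match UV melts.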

Series [2] is described as follows: melting temperature; fluorescence melt of hairpins on a sequencing array, two-state fit, raised by 9.35 °C to match UV melts. To be noted: sodium 0.088 M. In outline:
as §1

Folding enthalpy and Tm data for 37 sequences are collected here from the array DNA melting data of Ke et al. (doi:10.1101/2024.01.08.574731).

Regarding GATCTTACTGAAGATC ((((((....)))))), the folding enthalpy in series [1] is -26.9 kcal/mol. Besides, in series [2], the Tm turned out to be 42.2 °C.

Take GCTGCCGAAAGGCCGAGC ((((((....)))..))): the folding enthalpy in series [1] was -13.9 kcal/mol. In addition, the Tm in series [2] was determined as 43.6 °C.

Take GATCTCAGCCGAGATC ((((((....)))))): the folding enthalpy in series [1] was -39.6 kcal/mol. Also, the Tm in series [2] came to 52.6 °C.

Take CCAATGAAAATTGG (((((....))))): the folding enthalpy in series [1] was -18.1 kcal/mol. Moreover, the Tm in series [2] was 41.9 °C.

In the case of GATCACCATGTGATC ((((((...)))))), in series [1], the folding enthalpy was -33 kcal/mol. The Tm in series [2] worked out at 59.2 °C.

In the case of GATCTCTCCGGAGATC ((((((....)))))), the folding enthalpy in series [1] is -39.6 kcal/mol. In series [2], the Tm is 56.2 °C.

On to GTGGCCCGAAAGGGCAC (((.(((....)))))), for which the folding enthalpy in series [1] was -10.3 kcal/mol. In addition, the Tm in series [2] amounted to 62 °C.

In the case of GGACGCGGAAACGCATCC (((.(((....))).))), the folding enthalpy in series [1] was -26.3 kcal/mol. Besides, the Tm in series [2] is 48.9 °C.

As for CGTGTGCGGAAACGCACG (((..(((....)))))), in series [1], the folding enthalpy is -6.54 kcal/mol. Also, the Tm in series [2] was 54.5 °C.

As for GGTCCCGAAAGGGAGACC ((((((....)))..))), in series [1], the folding enthalpy was -17 kcal/mol. Also, in series [2], the Tm amounted to 51.4 °C.

For GATCTCTGGGAGATC ((((((...)))))), the folding enthalpy in series [1] is -34.7 kcal/mol. In addition, in series [2], the Tm worked out at 53.6 °C.

As to GCGTAAAACGC ((((...)))), the folding enthalpy in series [1] was -21.7 kcal/mol. The Tm in series [2] came to 52.9 °C.

Regarding GATTACGAAAGTAAAATC ((((((....)))..))), the folding enthalpy in series [1] is -17.6 kcal/mol. Besides, the Tm in series [2] was 28.5 °C.

In the case of GTCGGGCGAAAGCCAGAC (((.(((....))).))), the folding enthalpy in series [1] was -30 kcal/mol. In series [2], the Tm is 65.2 °C.

For the sequence GATCTCACTGAGATC ((((((...)))))), the folding enthalpy in series [1] was -34 kcal/mol. For the same sequence, the Tm in series [2] is 52.1 °C.

For the sequence GGGATACGAAAGTAACCC (((.(((....))).))), in series [1], the folding enthalpy was -31.1 kcal/mol. The Tm in series [2] worked out at 51.7 °C.

With GCTCGACGAAAGTCAGC (((.(((....)))))), the folding enthalpy in series [1] was -19.3 kcal/mol. Moreover, the Tm in series [2] came to 51.6 °C.

Turning to GATCACCCCAGTGATC ((((((....)))))), the folding enthalpy in series [1] is -44.7 kcal/mol. Besides, the Tm in series [2] came to 60 °C.

For GCTAGTGGAAACACTAAC (.(((((....))))).), the folding enthalpy in series [1] is -15.2 kcal/mol. For the same sequence, the Tm in series [2] stood at 32.5 °C.

Turning to GTACCCGAAAGGGACTAC ((((((....)))..))), in series [1], the folding enthalpy was -14.3 kcal/mol. In addition, the Tm in series [2] is 45.8 °C.

As for GCTTTAGGAAACCAAAGC (((((.(....).))))), the folding enthalpy in series [1] was -28.3 kcal/mol. Also, the Tm in series [2] stood at 35.4 °C.

Take GTCCTACGAAAGTAGAC (((.(((....)))))): the folding enthalpy in series [1] was -18.1 kcal/mol. For the same sequence, in series [2], the Tm amounted to 39.6 °C.

As for GCGGGATTCCGC ((((....)))), in series [1], the folding enthalpy was -20.5 kcal/mol. The Tm in series [2] came to 59.1 °C.

Regarding GATCGAGATTTCGATC ((((((....)))))), the folding enthalpy in series [1] was -46.7 kcal/mol. The Tm in series [2] came out at 51.8 °C.

GGGCACCGAAAGGTTCCC (((.(((....))).))): the folding enthalpy in series [1] is -32.4 kcal/mol. For the same sequence, the Tm in series [2] is 52.5 °C.

As to GCTGAGCGAAAGCCTAGC (((..((....))..))), the folding enthalpy in series [1] was -16.4 kcal/mol. Also, in series [2], the Tm was 48.4 °C.

Take GCATCCGGAAACGGACAC (..((((....))))..): the folding enthalpy in series [1] was -12.7 kcal/mol. Besides, in series [2], the Tm was determined as 21.6 °C.

In the case of GTGTACGAAAGTACAC ((((((....)))))), the folding enthalpy in series [1] was -29.7 kcal/mol. In addition, the Tm in series [2] amounted to 69.1 °C.

Take GATCAGGTGTCTGATC ((((((....)))))): the folding enthalpy in series [1] is -40.2 kcal/mol. Further, in series [2], the Tm was determined as 50.9 °C.

For GTACCCGAAAGGGAGTAC ((((((....)))..))), the folding enthalpy in series [1] is -15.3 kcal/mol. The Tm in series [2] stood at 39.9 °C.

With GACAAGGGAAACCTTGCC (.(((((....))))).), in series [1], the folding enthalpy is -14.8 kcal/mol. In series [2], the Tm is 42 °C.

For the sequence CGAGCGGAAACGCCCTCG ((((((....)))..))), the folding enthalpy in series [1] was -12.8 kcal/mol. The Tm in series [2] is 35.9 °C.

Consider CGGACGGAAACGTGTCCG ((((((....)))..))), for which the folding enthalpy in series [1] is -32.8 kcal/mol. Besides, the Tm in series [2] is 49.5 °C.

Regarding GCACGGCGAAAGCCTCGC ((..(((....)))..)), the folding enthalpy in series [1] was -16.5 kcal/mol. Further, the Tm in series [2] turned out to be 42 °C.

Regarding GATCCTTCTGAGGATC ((((((....)))))), the folding enthalpy in series [1] was -38.4 kcal/mol. Further, the Tm in series [2] came out at 53.7 °C.

With GTGTGGGGAAACTCACGC (.(((.(....).))).), the folding enthalpy in series [1] is -28 kcal/mol. The Tm in series [2] was 44.7 °C.

On to GCCTAAGGAAACTTAGAC (.(((((....))))).), for which, in series [1], the folding enthalpy is -19.8 kcal/mol. In series [2], the Tm came to 27.8 °C.
